{"source": "paper PMC10213863", "about": "(Cell Reports Medicine, 2023)", "assay_type_in_all_cases": "cell-based", "key": {"TLR3": {"target": "TLR3 (Homo sapiens, UniProt O15455)", "sequence (O15455 24-904)": "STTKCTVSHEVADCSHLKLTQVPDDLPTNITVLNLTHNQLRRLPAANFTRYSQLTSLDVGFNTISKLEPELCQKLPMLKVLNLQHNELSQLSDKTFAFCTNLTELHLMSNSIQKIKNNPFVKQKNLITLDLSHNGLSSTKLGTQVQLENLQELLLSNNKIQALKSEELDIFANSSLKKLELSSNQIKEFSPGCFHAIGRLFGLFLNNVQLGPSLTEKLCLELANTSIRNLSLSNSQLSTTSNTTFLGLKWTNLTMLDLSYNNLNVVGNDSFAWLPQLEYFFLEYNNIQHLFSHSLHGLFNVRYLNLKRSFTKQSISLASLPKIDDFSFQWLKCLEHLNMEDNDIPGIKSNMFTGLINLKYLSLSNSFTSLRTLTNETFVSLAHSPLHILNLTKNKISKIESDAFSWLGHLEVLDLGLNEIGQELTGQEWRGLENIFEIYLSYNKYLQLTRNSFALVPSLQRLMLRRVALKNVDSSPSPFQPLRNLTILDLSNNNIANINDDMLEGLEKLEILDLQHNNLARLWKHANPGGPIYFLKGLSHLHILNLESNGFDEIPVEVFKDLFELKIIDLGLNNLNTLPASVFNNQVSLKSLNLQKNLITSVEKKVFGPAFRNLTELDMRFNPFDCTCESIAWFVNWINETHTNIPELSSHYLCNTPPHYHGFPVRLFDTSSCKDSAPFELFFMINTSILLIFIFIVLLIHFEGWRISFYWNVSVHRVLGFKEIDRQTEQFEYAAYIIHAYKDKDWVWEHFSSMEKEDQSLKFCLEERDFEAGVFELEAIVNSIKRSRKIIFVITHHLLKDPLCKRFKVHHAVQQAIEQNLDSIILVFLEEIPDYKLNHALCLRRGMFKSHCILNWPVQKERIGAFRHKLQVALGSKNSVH", "assay": "Ramos Blue reporter B cell line, Poly", "settings": "Ramos cells; Poly(I:C) stimulation", "summary_of_the_method": "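Ramos Blue B reporter cells were pre-treated 30 min at 37°C, 5% CO2 with increasing concentrations of test compound or 0.25% v/v DMSO. They were then stimulated with the respective agonist, and reporter activity was read.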"}, "TLR4": {"target": "TLR4 (Mus musculus, UniProt Q9QUK6)", "sequence (Q9QUK6 26-835)": "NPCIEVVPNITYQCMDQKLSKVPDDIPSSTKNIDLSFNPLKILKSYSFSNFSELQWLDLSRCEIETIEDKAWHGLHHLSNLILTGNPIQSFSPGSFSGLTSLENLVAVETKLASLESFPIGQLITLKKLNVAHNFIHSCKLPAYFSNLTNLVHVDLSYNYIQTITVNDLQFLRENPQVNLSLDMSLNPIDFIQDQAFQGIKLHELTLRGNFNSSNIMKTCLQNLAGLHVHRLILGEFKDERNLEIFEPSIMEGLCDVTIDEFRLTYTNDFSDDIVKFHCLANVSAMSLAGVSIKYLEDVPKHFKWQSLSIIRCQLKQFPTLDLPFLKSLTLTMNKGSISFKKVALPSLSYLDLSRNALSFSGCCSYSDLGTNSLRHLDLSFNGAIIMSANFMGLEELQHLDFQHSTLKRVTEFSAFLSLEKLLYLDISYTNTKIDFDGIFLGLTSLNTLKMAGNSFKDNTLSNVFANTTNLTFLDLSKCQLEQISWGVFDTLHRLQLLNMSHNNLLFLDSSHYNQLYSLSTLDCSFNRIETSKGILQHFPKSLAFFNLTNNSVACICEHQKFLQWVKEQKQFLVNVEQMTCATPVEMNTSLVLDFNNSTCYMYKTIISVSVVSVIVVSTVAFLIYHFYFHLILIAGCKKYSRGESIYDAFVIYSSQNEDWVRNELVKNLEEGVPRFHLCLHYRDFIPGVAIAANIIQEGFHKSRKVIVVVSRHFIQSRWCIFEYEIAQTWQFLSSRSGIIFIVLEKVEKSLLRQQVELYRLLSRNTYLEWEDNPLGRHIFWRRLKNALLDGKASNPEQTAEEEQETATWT", "sequence (Q9JHF9 19-160 partner)": "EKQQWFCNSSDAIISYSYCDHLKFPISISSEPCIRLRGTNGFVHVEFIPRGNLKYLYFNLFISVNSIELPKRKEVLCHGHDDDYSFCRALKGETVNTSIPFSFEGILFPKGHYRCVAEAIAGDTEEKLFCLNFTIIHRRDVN", "assay": "Murine whole blood assay, TLR4 activation", "settings": "up to 10 μM, data not shown, n = 4", "summary_of_the_method": "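Fresh human blood or 129/Sv mouse blood was taken into citrate and diluted 1:1 with RPMI1640. It was pre-incubated 30 min at 37°C, 5% CO2 with increasing concentrations of test compound or 0.25% v/v DMSO (final). Blood was then stimulated with TLR agonists at doses from earlier work, or with R848 (3 μM), and cytokines were quantified. Viability was checked by ATPlite luminescence.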"}, "TLR7": {"target": "T1, TLR7 (Homo sapiens, UniProt Q9NYK1)", "T1 sequence (Q9NYK1 27-1049)": "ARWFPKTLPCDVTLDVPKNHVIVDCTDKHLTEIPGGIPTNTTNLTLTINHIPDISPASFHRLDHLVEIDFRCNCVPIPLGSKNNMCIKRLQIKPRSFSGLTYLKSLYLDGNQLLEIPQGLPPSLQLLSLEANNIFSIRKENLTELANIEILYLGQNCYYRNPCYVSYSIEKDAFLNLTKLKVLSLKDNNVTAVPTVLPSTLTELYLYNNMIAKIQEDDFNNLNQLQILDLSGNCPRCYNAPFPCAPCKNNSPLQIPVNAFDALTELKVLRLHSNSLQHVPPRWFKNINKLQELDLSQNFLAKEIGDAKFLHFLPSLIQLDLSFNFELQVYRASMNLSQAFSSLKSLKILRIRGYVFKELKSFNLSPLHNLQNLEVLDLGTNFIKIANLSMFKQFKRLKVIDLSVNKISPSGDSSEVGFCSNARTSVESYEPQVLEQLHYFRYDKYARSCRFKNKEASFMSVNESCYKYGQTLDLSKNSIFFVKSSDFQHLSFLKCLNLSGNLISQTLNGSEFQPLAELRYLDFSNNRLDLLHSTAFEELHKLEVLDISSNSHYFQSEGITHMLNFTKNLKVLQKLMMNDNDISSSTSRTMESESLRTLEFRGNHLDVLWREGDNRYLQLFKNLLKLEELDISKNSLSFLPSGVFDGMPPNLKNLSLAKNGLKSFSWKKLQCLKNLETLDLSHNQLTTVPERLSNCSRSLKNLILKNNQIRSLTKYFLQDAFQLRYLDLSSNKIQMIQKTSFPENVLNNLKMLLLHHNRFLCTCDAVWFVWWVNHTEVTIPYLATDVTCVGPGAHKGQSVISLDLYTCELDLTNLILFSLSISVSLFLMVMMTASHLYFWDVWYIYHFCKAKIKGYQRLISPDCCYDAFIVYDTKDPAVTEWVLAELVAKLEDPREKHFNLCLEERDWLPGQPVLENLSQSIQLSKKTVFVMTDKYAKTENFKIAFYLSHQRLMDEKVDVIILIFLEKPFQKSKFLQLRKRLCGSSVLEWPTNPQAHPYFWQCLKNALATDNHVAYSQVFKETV", "assay": "Human PBMC assay, ssRNA-induced IFN-α", "settings": "human PBMCs, mean ± SEM (n)", "summary_of_the_method": "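Human PBMCs were pre-incubated 30 min with test compound, then stimulated with the respective TLR or IL-1R agonist at doses from earlier work. Cytokines in supernatants were quantified by immunoassay. Viability across the dose range was checked by CellTiter-Glo.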"}, "TLR8": {"target": "T2, TLR8 (Homo sapiens, UniProt Q9NR97)", "T2 sequence (Q9NR97 27-1041)": "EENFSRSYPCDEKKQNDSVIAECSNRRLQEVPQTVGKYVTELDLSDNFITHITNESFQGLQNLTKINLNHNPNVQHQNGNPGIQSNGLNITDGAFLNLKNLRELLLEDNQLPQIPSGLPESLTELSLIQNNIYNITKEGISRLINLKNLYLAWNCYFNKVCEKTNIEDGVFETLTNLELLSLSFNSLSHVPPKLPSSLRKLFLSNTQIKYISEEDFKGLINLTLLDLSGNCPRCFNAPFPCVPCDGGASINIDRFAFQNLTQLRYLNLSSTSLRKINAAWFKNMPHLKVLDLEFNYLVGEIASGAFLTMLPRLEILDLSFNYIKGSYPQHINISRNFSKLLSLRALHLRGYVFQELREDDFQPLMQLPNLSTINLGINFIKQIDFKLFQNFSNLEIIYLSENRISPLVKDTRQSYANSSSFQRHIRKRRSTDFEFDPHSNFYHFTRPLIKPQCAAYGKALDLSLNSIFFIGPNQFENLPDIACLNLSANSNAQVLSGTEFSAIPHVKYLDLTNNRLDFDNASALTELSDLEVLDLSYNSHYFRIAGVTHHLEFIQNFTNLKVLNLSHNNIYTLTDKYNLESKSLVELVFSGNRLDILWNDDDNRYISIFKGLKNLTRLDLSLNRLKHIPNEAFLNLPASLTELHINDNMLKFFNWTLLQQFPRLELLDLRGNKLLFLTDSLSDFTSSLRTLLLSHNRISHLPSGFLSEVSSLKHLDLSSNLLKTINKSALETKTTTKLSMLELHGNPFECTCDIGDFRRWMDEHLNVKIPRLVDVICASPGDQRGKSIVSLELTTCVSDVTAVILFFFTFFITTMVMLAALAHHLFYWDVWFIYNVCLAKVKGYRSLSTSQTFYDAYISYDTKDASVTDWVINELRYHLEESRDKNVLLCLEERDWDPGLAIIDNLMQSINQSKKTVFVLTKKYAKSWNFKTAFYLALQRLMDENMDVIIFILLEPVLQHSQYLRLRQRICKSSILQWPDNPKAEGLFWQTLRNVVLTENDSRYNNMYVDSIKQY", "assay": "HEK293-NFkB-luciferase reporter cells transfected with TLR8, R848 stimulation", "summary_of_the_method": "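HEK293-NFkB-luciferase cells stably expressing HA-tagged human TLR7 or TLR8 were pre-treated 60 min at 37°C, 5% CO2 with increasing concentrations of test compound or 0.25% v/v DMSO. They were then stimulated 6 h with R848: 0.3 μM for TLR7, 4 μM for TLR8. Luciferase activity […] was read by Bright-Glo luminescence.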"}}, "data": [{"smiles": "Cc1cc(N2CCc3c(c(C)nn3CC34CCC(NC(=O)[C@@H]5COCCN5)(CC3)CC4)C2)c2cnn(C)c2n1", "note": "[MHV370, (S)-N-(4-((5-(1,6-dimethyl-1H-pyrazolo[3,4-b]pyridin-4-yl)-3-methyl-4,5,6,7-tetrahydro-1H-pyrazolo[4,3-c]pyridin-1-yl)methyl)bicyclo[2.2.2]octan-1-yl)morpholine-3-carboxamide]", "values": [{"measurement": "inhibitory activity against TLR3", "setting": "TLR3", "value": "no or very limited inhibitory activity"}, {"measurement": "functional inhibition of TLR4", "setting": "TLR4", "value": "did not show functional inhibition"}, {"measurement": "IC50", "setting": "TLR7", "value": "4.1 ± 0.4", "unit": "nM"}, {"measurement": "IC50", "setting": "TLR8", "value": "4.5 ± 1.1", "unit": "nM"}]}]}
